{"source": "ChEMBL document CHEMBL3616437", "about": "“Thiazole compounds with activity against Cryptococcus gattii and Cryptococcus neoformans in vitro” (Eur J Med Chem, 2015)", "key": {"[1]": {"tested_on": "Cryptococcus gattii species complex", "test": "Antifungal activity against Cryptococcus gattii L24/01 after 48 to 72 hrs by broth microdilution method", "assay_type": "functional, Cryptococcus bacillisporus", "outline": "(§1)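 CLSI M27-A3 broth microdilution in RPMI with L-glutamine, buffered to pH 7.0 with 0.165 M MOPS. Colonies grown twice on SDA, 48 h at 35°C. Inoculum set to 70% transmittance at 530 nm, then diluted to 1-5 x10^3 cells/mL. Test agents dissolved in DMSO, serially diluted, tested at 0.1 to 62.5 µM. Plates held at 35°C for 48-72 h. MIC is the lowest concentration giving an optically clear well, read visually against drug-free growth controls.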"}, "Cryptococcus neoformans [2]": {"tested_on": "Cryptococcus neoformans", "test": "Antifungal activity against Cryptococcus neoformans VM-MCMMPI after 48 to 72 hrs by broth microdilution method", "assay_type": "functional", "outline": "(§2)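 CLSI M27-A3 broth microdilution. Isolates subcultured twice on SDA, 48 h at 35°C. Saline suspension adjusted to 70% transmittance at 530 nm, then diluted to 1-5 x10^3 cells/mL in RPMI with L-glutamine, 0.165 M MOPS, pH 7.0. Compounds in DMSO, tested at […]. 35°C for 48-72 h. MIC read visually as the lowest concentration giving an optically clear well.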"}, "[3]": {"tested_on": "Cryptococcus gattii species complex", "test": "Antifungal activity against Cryptococcus gattii 547/OTTI-97-PI-10 after 48 to 72 hrs by broth microdilution method", "assay_type": "functional, Cryptococcus bacillisporus", "outline": "as §1"}, "Cryptococcus neoformans [4]": {"tested_on": "Cryptococcus neoformans", "test": "Antifungal activity against Cryptococcus neoformans 28JF after 48 to 72 hrs by broth microdilution method", "assay_type": "functional", "outline": "as §2"}, "Cryptococcus neoformans [5]": {"tested_on": "Cryptococcus neoformans", "test": "Antifungal activity against Cryptococcus neoformans WP after 48 to 72 hrs by broth microdilution method", "assay_type": "functional", "outline": "as §2"}, "Cryptococcus neoformans [6]": {"tested_on": "Cryptococcus neoformans", "test": "Antifungal activity against Cryptococcus neoformans ATCC 28957 after 48 to 72 hrs by broth microdilution method", "assay_type": "functional", "outline": "as §2"}, "Cryptococcus neoformans [7]": {"tested_on": "Cryptococcus neoformans", "test": "Antifungal activity against Cryptococcus neoformans 5396 after 48 to 72 hrs by broth microdilution method", "assay_type": "functional", "outline": "as §2"}, "Cryptococcus neoformans [8]": {"tested_on": "Cryptococcus neoformans", "test": "Antifungal activity against Cryptococcus neoformans CN31 after 48 to 72 hrs by broth microdilution method", "assay_type": "functional", "outline": "as §2"}, "[9]": {"tested_on": "Cryptococcus gattii species complex", "test": "Antifungal activity against Cryptococcus gattii ICB181 after 48 to 72 hrs by broth microdilution method", "assay_type": "functional, Cryptococcus bacillisporus", "outline": "as §1"}, "Cryptococcus neoformans [10]": {"tested_on": "Cryptococcus neoformans", "test": "Antifungal activity against Cryptococcus neoformans F10 after 48 to 72 hrs by broth microdilution method", "assay_type": "functional", "outline": "as §2"}, "Cryptococcus neoformans [11]": {"tested_on": "Cryptococcus neoformans", "test": "Antifungal activity against Cryptococcus neoformans 27JF after 48 to 72 hrs by broth microdilution method", "assay_type": "functional", "outline": "as §2"}, "Vero": {"tested_on": "Vero", "test": "Cytotoxicity against African green monkey Vero cells assessed as cell viability measured after 48 hrs by MTT assay", "assay_type": "cell-based", "conditions": "Chlorocebus sabaeus", "outline": "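VERO cells in D-MEM with 5% FBS, used up to 20 passages. Seeded 1 x 10^4 cells/well, pre-incubated 24 h at 37°C. Exposed 48 h at 37°C, 5% CO2, to eight nonserial dilutions from 100 to 0.0128 µM, with 0.5% DMSO control. MTT reduction read-out, corrected for background and blank. IC50 reported as median with 95% CI. Triplicate, two independent experiments.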"}, "Cryptococcus neoformans [12]": {"tested_on": "Cryptococcus neoformans", "test": "Antifungal activity against Cryptococcus neoformans LMM820 after 48 to 72 hrs by broth microdilution method", "assay_type": "functional", "outline": "as §2"}, "Cryptococcus neoformans [13]": {"tested_on": "Cryptococcus neoformans", "test": "Antifungal activity against Cryptococcus neoformans ATCC 62066 after 48 to 72 hrs by broth microdilution method", "assay_type": "functional"}, "[14]": {"tested_on": "Cryptococcus gattii species complex", "test": "Antifungal activity against Cryptococcus gattii 196L/03 after 48 to 72 hrs by broth microdilution method", "assay_type": "functional, Cryptococcus bacillisporus", "outline": "as §1"}, "[15]": {"test": "Selectivity index, ratio of IC50 for C57BL/6 mouse peritoneal macrophages to MIC for Cryptococcus neoformans ATCC 24067", "outline": "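SI = IC50/MIC. Thioglycollate-elicited peritoneal macrophages from C57BL/6 mice are seeded at 1 x 10^5/well. They are exposed for 48 h at 37°C to eight concentrations from 100 to 0.0128 µM. Viability read by MTT versus 0.5% DMSO control, triplicate in two experiments.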"}, "[16]": {"tested_on": "Cryptococcus gattii species complex", "test": "Antifungal activity against Cryptococcus gattii L28/02 after 48 to 72 hrs by broth microdilution method", "assay_type": "functional, Cryptococcus bacillisporus", "outline": "as §1"}, "[17]": {"tested_on": "Cryptococcus gattii species complex", "test": "Antifungal activity against Cryptococcus gattii LMM818 after 48 to 72 hrs by broth microdilution method", "assay_type": "functional, Cryptococcus bacillisporus", "outline": "as §1"}, "[18]": {"tested_on": "Cryptococcus gattii species complex", "test": "Antifungal activity against Cryptococcus gattii 23/10993 after 48 to 72 hrs by broth microdilution method", "assay_type": "functional, Cryptococcus bacillisporus", "outline": "as §1"}, "[19]": {"tested_on": "Cryptococcus gattii species complex", "test": "Antifungal activity against Cryptococcus gattii 1913ER after 48 to 72 hrs by broth microdilution method", "assay_type": "functional, Cryptococcus bacillisporus", "outline": "as §1"}, "[20]": {"tested_on": "Cryptococcus gattii species complex", "test": "Antifungal activity against Cryptococcus gattii L27/01 after 48 to 72 hrs by broth microdilution method", "assay_type": "functional, Cryptococcus bacillisporus", "outline": "as §1"}, "Cryptococcus neoformans [21]": {"tested_on": "Cryptococcus neoformans", "test": "Antifungal activity against Cryptococcus neoformans 96806 after 48 to 72 hrs by broth microdilution method", "assay_type": "functional", "outline": "as §2"}, "[22]": {"tested_on": "Cryptococcus gattii species complex", "test": "Antifungal activity against Cryptococcus gattii 135L/03 after 48 to 72 hrs by broth microdilution method", "assay_type": "functional, Cryptococcus bacillisporus", "outline": "as §1"}, "Cryptococcus neoformans [23]": {"tested_on": "Cryptococcus neoformans", "test": "Ratio of compound MIC for Cryptococcus neoformans 5396 in presence of amphotericin B to compound MIC for Cryptococcus neoformans 5396 in absence of amphotericin B by checkerboard microtiter test", "assay_type": "functional", "outline": "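Checkerboard microdilution: eight two-fold dilutions of test compound (0.11 to 15.6 µM) crossed with amphotericin B (0.025 to 3.9 µM, in DMSO) or fluconazole (0.48 to 62.5 µM, in water). Inoculum per CLSI M27-A3 in RPMI-MOPS pH 7.0, 1-5 x10^3 cells/mL. Growth 48 to 72 h. Effective MIC is the combination concentration giving complete inhibition. FICs derived from MICs in combination versus alone.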"}, "Cryptococcus neoformans [24]": {"tested_on": "Cryptococcus neoformans", "test": "Antifungal activity against Cryptococcus neoformans ATCC 24067 after 48 to 72 hrs by broth microdilution method", "assay_type": "functional", "outline": "as §2"}, "[25]": {"test": "Cytotoxicity against C57BL/6 mouse peritoneal macrophages assessed as cell viability measured after 48 hrs by MTT assay", "assay_type": "cell-based", "conditions": "C57BL/6, Peritoneal macrophage cell", "outline": "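Thioglycollate-elicited peritoneal macrophages from male C57BL/6 mice, 6–8 weeks old, in RPMI with 10% FBS. Seeded 1 x 10^5 cells/well, pre-incubated 24 h at 37°C. Exposed 48 h at 37°C, 5% CO2, to eight nonserial dilutions from 100 to 0.0128 µM, with 0.5% DMSO control. MTT read-out, % inhibition versus DMSO control. IC50 reported as median with 95% CI. Triplicate, two independent experiments.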"}, "[26]": {"test": "Selectivity index, ratio of IC50 for African green monkey Vero cells to MIC for Cryptococcus neoformans ATCC 24067", "assay_type": "toxicity, cell-based"}, "[27]": {"tested_on": "Cryptococcus bacillisporus", "test": "Antifungal activity against Cryptococcus gattii ATCC 32608 after 48 to 72 hrs by broth microdilution method", "assay_type": "functional", "outline": "as §1"}}, "data": [{"molecule": "COc1ccc(-c2csc(N/N=C(\\C)CCO)n2)cc1", "values": [{"measurement": "MFC", "setting": "[1]", "value": 3.9, "unit": "µM"}, {"measurement": "MIC", "setting": "[1]", "value": 1.4, "unit": "µM"}, {"measurement": "MFC", "setting": "Cryptococcus neoformans [2]", "value": 3.9, "unit": "µM"}, {"measurement": "MIC", "setting": "Cryptococcus neoformans [2]", "value": 0.5, "unit": "µM"}, {"measurement": "MFC", "setting": "[3]", "value": 3.9, "unit": "µM"}, {"measurement": "MIC", "setting": "[3]", "value": 1.7, "unit": "µM"}, {"measurement": "MFC", "setting": "Cryptococcus neoformans [4]", "value": 3.9, "unit": "µM"}, {"measurement": "MIC", "setting": "Cryptococcus neoformans [4]", "value": 0.6, "unit": "µM"}, {"measurement": "MFC", "setting": "Cryptococcus neoformans [5]", "value": 3.9, "unit": "µM"}, {"measurement": "MIC", "setting": "Cryptococcus neoformans [5]", "value": 0.9, "unit": "µM"}, {"measurement": "MFC", "setting": "Cryptococcus neoformans [6]", "value": 3.9, "unit": "µM"}, {"measurement": "MIC", "setting": "Cryptococcus neoformans [6]", "value": 0.6, "unit": "µM"}, {"measurement": "MFC", "setting": "Cryptococcus neoformans [7]", "value": 3.9, "unit": "µM"}, {"measurement": "MIC", "setting": "Cryptococcus neoformans [7]", "value": 0.5, "unit": "µM"}, {"measurement": "MFC", "setting": "Cryptococcus neoformans [8]", "value": 7.8, "unit": "µM"}, {"measurement": "MIC", "setting": "Cryptococcus neoformans [8]", "value": 0.5, "unit": "µM"}, {"measurement": "MFC", "setting": "[9]", "value": 1.9, "unit": "µM"}, {"measurement": "MIC", "setting": "[9]", "value": 0.7, "unit": "µM"}, {"measurement": "MFC", "setting": "Cryptococcus neoformans [10]", "value": 3.9, "unit": "µM"}, {"measurement": "MIC", "setting": "Cryptococcus neoformans [10]", "value": 0.7, "unit": "µM"}, {"measurement": "MFC", "setting": "Cryptococcus neoformans [11]", "value": 7.8, "unit": "µM"}, {"measurement": "MIC", "setting": "Cryptococcus neoformans [11]", "value": 1.2, "unit": "µM"}, {"measurement": "IC50", "setting": "Vero", "value": "> 100", "unit": "µM"}, {"measurement": "MFC", "setting": "Cryptococcus neoformans [12]", "value": 3.9, "unit": "µM"}, {"measurement": "MIC", "setting": "Cryptococcus neoformans [12]", "value": 0.5, "unit": "µM"}, {"measurement": "MFC", "setting": "Cryptococcus neoformans [13]", "value": 15.6, "unit": "µM"}, {"measurement": "MIC", "setting": "Cryptococcus neoformans [13]", "value": 0.6, "unit": "µM"}, {"measurement": "MFC", "setting": "[14]", "value": 3.9, "unit": "µM"}, {"measurement": "MIC", "setting": "[14]", "value": 1.4, "unit": "µM"}, {"measurement": "Ratio", "setting": "[15]", "value": 222}, {"measurement": "MFC", "setting": "[16]", "value": 3.9, "unit": "µM"}, {"measurement": "MIC", "setting": "[16]", "value": 1.4, "unit": "µM"}, {"measurement": "MFC", "setting": "[17]", "value": 3.9, "unit": "µM"}, {"measurement": "MIC", "setting": "[17]", "value": 1.4, "unit": "µM"}, {"measurement": "MFC", "setting": "[18]", "value": 3.9, "unit": "µM"}, {"measurement": "MIC", "setting": "[18]", "value": 1.4, "unit": "µM"}, {"measurement": "MFC", "setting": "[19]", "value": 1.9, "unit": "µM"}, {"measurement": "MIC", "setting": "[19]", "value": 0.9, "unit": "µM"}, {"measurement": "MFC", "setting": "[20]", "value": 1.9, "unit": "µM"}, {"measurement": "MIC", "setting": "[20]", "value": 0.8, "unit": "µM"}, {"measurement": "MFC", "setting": "Cryptococcus neoformans [21]", "value": 3.9, "unit": "µM"}, {"measurement": "MIC", "setting": "Cryptococcus neoformans [21]", "value": 0.9, "unit": "µM"}, {"measurement": "MFC", "setting": "[22]", "value": 3.9, "unit": "µM"}, {"measurement": "MIC", "setting": "[22]", "value": 0.9, "unit": "µM"}, {"measurement": "fractional inhibitory concentration index (FICI)", "setting": "Cryptococcus neoformans [23]", "value": 1.58}, {"measurement": "MIC", "setting": "Cryptococcus neoformans [24]", "value": 0.45, "unit": "µM"}, {"measurement": "IC50", "setting": "[25]", "value": "> 100", "unit": "µM"}, {"measurement": "selectivity ratio", "setting": "[26]", "value": 111}, {"measurement": "MFC", "setting": "[27]", "value": 3.9, "unit": "µM"}, {"measurement": "MIC", "setting": "[27]", "value": 1.4, "unit": "µM"}]}]}
